Data on 24 compounds can be found in ChEMBL document CHEMBL2331220, “Benzimidazole clubbed with triazolo-thiadiazoles and triazolo-thiadiazines: new anticancer agents” (2013).

Common to all, as to type: functional
The test system of test [1] is UO-31. As to the kind of experiment: Cytotoxicity against human UO31 cells assessed as cell growth at 10 uM after 48 hrs by SRB assay relative to control. To be noted: UO-31, 48 h, read-out: Activity. Summed up:
(§1)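 NCI single-dose primary screen: compound added at 1 × 10⁻⁵ M, cultures incubated 48 h. Protein stained with sulforhodamine B. Result given as percent growth of treated cells relative to untreated controls, where negative values mean cell kill.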
Background: The SRB assay estimates cell density from bound dye.

Test [2] deals with UO-31. As to the kind of experiment: Growth inhibition of human UO31 cells at 10 uM after 48 hrs by SRB assay relative to control. To be noted: UO-31, 48 h, read-out: GI. A digest of the protocol: as §1
The test system of another test is NCI-H322M. As to the kind of experiment: Cytotoxicity against human NCI-H322M cells assessed as cell growth at 10 uM after 48 hrs by SRB assay relative to control. To be noted: read-out: Activity. A digest of the protocol: (§2)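 Single-dose NCI screen. Compound was added at 1 × 10^-5 M and cultures were incubated 48 h. End point was sulforhodamine B protein staining, reported as percent growth of treated cells versus untreated control cells.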

Another test has as its system T47D. As to the kind of experiment: Cytotoxicity against human T47D cells assessed as cell growth at 10 uM after 48 hrs by SRB assay relative to control. The following applies: read-out: Activity. A digest of the protocol: as §1
The test system of test [3] is NCI-H522. As to the kind of experiment: Growth inhibition of human NCI-H522 cells at 10 uM after 48 hrs by SRB assay relative to control. To be noted: NCI-H522, 48 h, read-out: GI. A digest of the protocol:
as §1

Test [4] deals with NCI-H522. As to the kind of experiment: Cytotoxicity against human NCI-H522 cells assessed as cell growth at 10 uM after 48 hrs by SRB assay relative to control. To be noted: NCI-H522, 48 h, read-out: Activity. Summed up:
as §2

For test [5], the system named is HOP-62. As to the kind of experiment: Growth inhibition of human HOP62 cells at 10 uM after 48 hrs by SRB assay relative to control. The following applies: HOP-62, 48 h, read-out: GI. A digest of the protocol: as §1
Test [6] relates to HOP-62. As to the kind of experiment: Cytotoxicity against human HOP62 cells assessed as cell growth at 10 uM after 48 hrs by SRB assay relative to control. The following applies: HOP-62, 48 h, read-out: Activity. Summed up: as §2
In the next test the test system is IGROV-1. As to the kind of experiment: Growth inhibition of human IGROV1 cells at 10 uM after 48 hrs by SRB assay relative to control. The following applies: IGROV-1, 48 h, read-out: GI. A digest of the protocol: as §1
The test system of the next test is HOP-92. As to the kind of experiment: Cytotoxicity against human HOP92 cells assessed as cell growth at 10 uM after 48 hrs by SRB assay relative to control. The following applies: HOP-92, 48 h, read-out: Activity. A digest of the protocol: as §2
The test system of test [7] is MCF7. As to the kind of experiment: Growth inhibition of human MCF7 cells at 10 uM after 48 hrs by SRB assay relative to control. To be noted: MCF7, 48 h, read-out: GI. A digest of the protocol: as §1
Test [8] concerns MCF7. As to the kind of experiment: Cytotoxicity against human MCF7 cells assessed as cell growth at 10 uM after 48 hrs by SRB assay relative to control. The following applies: MCF7, 48 h, read-out: Activity. Summed up: as §2

For the compound `O=C(CCc1nnc2sc(CCl)nn12)c1nc2ccccc2[nH]1`, the growth at 10 µM in the test on UO-31 [1] worked out at 83.9%.

As for `CCOC1=Nn2c(CCC(=O)c3nc4ccccc4[nH]3)nnc2SC1`, the growth at 10 µM with UO-31 [1] is 80.3%.

As for `O=C(CCc1nnc2sc(S)nn12)c1nc2ccccc2[nH]1`, the growth at 10 µM with UO-31 [1] was 76.6%.

On to `O=C(CCc1nnc2sc(COc3ccccc3)nn12)c1nc2ccccc2[nH]1`, for which the inhibition of growth at 10 µM in the test on UO-31 [2] was ≤ 32%. Further, the growth at 10 µM with UO-31 [1] amounted to 64.3%.

With `O=C(CCc1nnc2sc(Nc3ccc(Cl)cc3)nn12)c1nc2ccccc2[nH]1`, in the test on UO-31 [2], the inhibition of growth at 10 µM is ≤ 32%. In addition, in the test with UO-31 [1], the growth at 10 µM was 64.2%.

`NC1=Nn2c(CCC(=O)c3nc4ccccc4[nH]3)nnc2SC1`: the growth at 10 µM in the test with UO-31 [1] stood at 80.4%.

On to `O=C(CCc1nnc2sc(Cc3ccccc3Cl)nn12)c1nc2ccccc2[nH]1`, for which the inhibition of growth at 10 µM in the test with UO-31 [2] was ≤ 32%. Also, the growth at 10 µM in the test with UO-31 [1] turned out to be 63%.

In the case of `O=C(CCc1nnc2sc(-c3ccccc3S)nn12)c1nc2ccccc2[nH]1`, in the test on NCI-H322M, the growth at 10 µM came out at 73.9%.

Turning to `Cc1nn2c(CCC(=O)c3nc4ccccc4[nH]3)nnc2s1`, in the test on T47D, the growth at 10 µM came out at 84.2%.

`N#CCc1nn2c(CCC(=O)c3nc4ccccc4[nH]3)nnc2s1`: in the test on UO-31 [1], the growth at 10 µM was found to be 75.5%.

For the compound `O=C(CCc1nnc2sc(C(c3ccccc3)c3ccccc3)nn12)c1nc2ccccc2[nH]1`, in the test with NCI-H522 [3], the inhibition of growth at 10 µM is ≤ 32%. Also, in the test with NCI-H522 [4], the growth at 10 µM worked out at 30.2%.

In the case of `COc1ccc(-c2nn3c(CCC(=O)c4nc5ccccc5[nH]4)nnc3s2)cc1`, the growth at 10 µM in the test with UO-31 [1] is 69.6%.

For the compound `C=Cc1nn2c(CCC(=O)c3nc4ccccc4[nH]3)nnc2s1`, the growth at 10 µM in the test with UO-31 [1] amounted to 76.2%.

For `CCOc1nn2c(CCC(=O)c3nc4ccccc4[nH]3)nnc2s1`, in the test with HOP-62 [5], the inhibition of growth at 10 µM was ≤ 32%. The growth at 10 µM with HOP-62 [6] was 28.7%.

For `NCCCc1nn2c(CCC(=O)c3nc4ccccc4[nH]3)nnc2s1`, in the test on UO-31 [1], the growth at 10 µM was found to be 73.8%.

Regarding `O=C(CCc1nnc2n1N=C(Cl)CS2)c1nc2ccccc2[nH]1`, in the test with UO-31 [1], the growth at 10 µM turned out to be 78.9%.

`C/C=C\c1nn2c(CCC(=O)c3nc4ccccc4[nH]3)nnc2s1`: the inhibition of growth at 10 µM in the test with IGROV-1 is ≤ 32%. The growth at 10 µM with UO-31 [1] turned out to be 54.9%.

Take `O=C(CCc1nnc2sc(-c3ccccc3O)nn12)c1nc2ccccc2[nH]1`: the inhibition of growth at 10 µM in the test on IGROV-1 is ≤ 32%. The growth at 10 µM in the test on UO-31 [1] stood at 51.3%.

For `O=C(CCc1nnc(S)o1)c1nc2ccccc2[nH]1`, the growth at 10 µM in the test with HOP-92 came out at 69.4%.

As for `O=C(CCc1nnc2n1N=C(O)CS2)c1nc2ccccc2[nH]1`, the growth at 10 µM with UO-31 [1] was 79.8%.

As for `O=C(CCc1nnc2sc(CS)nn12)c1nc2ccccc2[nH]1`, the growth at 10 µM in the test with UO-31 [1] was 79.4%.

For the compound `O=C(CCc1nnc2sc(CCCl)nn12)c1nc2ccccc2[nH]1`, the growth at 10 µM with UO-31 [1] was 80.1%.

Take `O=C(CCc1nnc2sc(-c3ccc(O)cc3)nn12)c1nc2ccccc2[nH]1`: the inhibition of growth at 10 µM in the test with UO-31 [2] is ≤ 32%. Further, in the test with UO-31 [1], the growth at 10 µM was 67.7%.

Take `Nc1ccccc1-c1nn2c(CCC(=O)c3nc4ccccc4[nH]3)nnc2s1`: the inhibition of growth at 10 µM in the test with MCF7 [7] is ≤ 32%. Besides, the growth at 10 µM in the test with MCF7 [8] came out at 62%.
